Sampled rows, rich in hits. Any-hit rate of the full collection: about 1.7%.
Keap1-Nrf2 PPI: inhibitors of human Keap1-Nrf2 protein-protein interaction; actives 0.15% (n = 340,000); Q14145; AID 504523; inhibition, % at 9.4 µM; Keap1 Kelch-Nrf2 peptide fluorescence polarization, 1536-well; in the data active means inhibition above about 12%;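 further: human Keap1 Kelch domain with fluorescein labeled Nrf2 9mer peptide probe; 0% = neutral control wells and 100% = peptide positive control; higher means more block of Keap1 binding to Nrf2 peptide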
CAL PDZ FP-1: human CAL PDZ-peptide interaction inhibition. Q9HD26. purified CAL PDZ, TMR-peptide fluorescence polarization, 1 h. inhibition, % at 20 µM. actives 0.02% (n = 330,000);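 active means highest replicate inhibition of at least 40%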;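 further: plate controls were DMSO neutral control wells for no effect and unlabeled competitor peptide control wells for full effect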
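material = purified tagged CAL PDZ domain construct (CerCALP) | buffer or medium = sodium phosphate/NaCl buffer pH 7.4 with TCEP, IgG, Thesit | reagent = TMR-labelled reporter peptide T*-PRC34 bound in PDZ groove | incubation = 1 h room-temperature incubation prior to read | measured by = fluorescence polarization (mP) | evaluation = percent inhibition from loss of millipolarization | control set = unlabelled peptide and DMSO controls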
CAL PDZ FP-2: blocks peptide binding to the human CAL PDZ domain. AID 602252. inhibition, % at 24.9 µM. Q9HD26. purified CAL PDZ, TMR-peptide fluorescence polarization, 1 h. actives 0.92% (n = 300,000);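 active means mean inhibition of at least 30% with at least half of replicates also reaching 30%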;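 further: 0% = DMSO neutral control and 100% = excess unlabeled competitor peptide PRC23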
APOBEC3G inh: blocks human APOBEC3G single-stranded DNA deamination; inhibition, % at 20 µM; AID 493012; Q9HC16; recombinant A3G, ssDNA deamination FAM/TAMRA fluorescence; actives 0.28% (n = 330,000);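 active means inhibition of at least 40% at 20 µM, with no more than 30% in the related APOBEC3A deaminase screen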;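 further: plate controls were DMSO wells with A3G for no effect and wells lacking A3G enzyme for full effect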
Target sequence (Q9HC16 whole entry, looked up): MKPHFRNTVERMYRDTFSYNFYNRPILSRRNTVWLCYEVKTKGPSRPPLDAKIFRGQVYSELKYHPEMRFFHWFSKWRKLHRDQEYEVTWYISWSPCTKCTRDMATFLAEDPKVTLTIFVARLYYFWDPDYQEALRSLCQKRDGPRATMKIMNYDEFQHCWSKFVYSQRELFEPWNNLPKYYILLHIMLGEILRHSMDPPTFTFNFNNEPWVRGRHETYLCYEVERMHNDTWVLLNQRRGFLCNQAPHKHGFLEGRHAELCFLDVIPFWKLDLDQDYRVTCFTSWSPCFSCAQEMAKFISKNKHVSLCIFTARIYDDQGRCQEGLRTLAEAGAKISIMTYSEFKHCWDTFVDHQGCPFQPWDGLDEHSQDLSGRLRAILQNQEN
LANA DNA inh: KSHV C-LANA DNA binding inhibition. MBP-C-LANA/FAM-LBS DNA binding, fluorescence polarization. inhibition, % at 9 µM. actives 0.078% (n = 340,000). AID 504423;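 active means highest replicate inhibition at or above 60% at 9 µM, even if other replicates fall short; inactive means all replicates below 60% inhibition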;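 further: 0% = neutral control wells and 100% = 4 µM acridine orange control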
APOBEC3A inh: inhibitors of human APOBEC3A DNA deaminase; P31941; recombinant A3A, FAM/TAMRA ssDNA deamination fluorescence; inhibition, % at 20 µM; actives 0.41% (n = 330,000);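 active means at least 40% inhibition at 20 µM here, with at most 30% in a related deaminase screen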;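 further: plate controls were A3A with DMSO for no effect and wells lacking A3A enzyme for full effect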
Target sequence (P31941 whole entry, looked up): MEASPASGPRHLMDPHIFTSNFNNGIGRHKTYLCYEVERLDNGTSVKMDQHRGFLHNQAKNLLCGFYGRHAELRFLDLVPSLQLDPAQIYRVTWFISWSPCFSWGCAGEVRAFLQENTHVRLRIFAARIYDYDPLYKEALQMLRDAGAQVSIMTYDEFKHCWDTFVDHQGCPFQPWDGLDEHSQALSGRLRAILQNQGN
* marks the source's active call; other numbers are inactive results.

CCCCCCCCCn1ccc(=N)cc1 was read as Keap1-Nrf2 PPI 4.2, CAL PDZ FP-1 0.3, CAL PDZ FP-2 -1.4, APOBEC3G inh -4.7, LANA DNA inh -1.4 and APOBEC3A inh -2.1.
Screening CC1CCC(NC(=O)C(C)N2C(=O)C3CCCCC3C2=O)CC1 (centres undefined) returned Keap1-Nrf2 PPI -1.9, CAL PDZ FP-1 -1.6, CAL PDZ FP-2 -3.2, APOBEC3G inh -4.1, LANA DNA inh 0.9 and APOBEC3A inh -0.4.
`Cc1ccc(C(=O)N[C@H](C(=O)OCc2nnc(-c3ccccc3)o2)C(C)C)cc1` gave Keap1-Nrf2 PPI -3.6, CAL PDZ FP-1 0.3, CAL PDZ FP-2 49.9*, APOBEC3G inh -8.3, LANA DNA inh -0.7 and APOBEC3A inh -2.4.
Screening CCOC(=O)c1cnn(-c2ccccc2)c1N returned Keap1-Nrf2 PPI 2.1, CAL PDZ FP-1 -1.6, CAL PDZ FP-2 1.7, APOBEC3G inh -8.7, LANA DNA inh 5.1 and APOBEC3A inh -4.9.
Screening C=CCNC(=O)c1c(O)c2cccc3c2n(c1=O)CCC3 returned Keap1-Nrf2 PPI -3.3, CAL PDZ FP-1 -1.0, CAL PDZ FP-2 33.1*, APOBEC3G inh -7.5, LANA DNA inh 1.6 and APOBEC3A inh -4.8.
Screening Cc1cccc(NC(=O)CCNC(=O)c2ccc(Br)cc2)c1 returned Keap1-Nrf2 PPI 2.0, CAL PDZ FP-1 -0.8, CAL PDZ FP-2 47.2*, APOBEC3G inh -7.3, LANA DNA inh -0.4 and APOBEC3A inh -2.0.
For COc1ccc(S(=O)(=O)NCC(=O)N(CC(=O)NCc2ccccc2)Cc2ccco2)cc1 the results were Keap1-Nrf2 PPI -5.0, CAL PDZ FP-1 -0.5, CAL PDZ FP-2 -0.9, APOBEC3G inh -2.1, LANA DNA inh -0.9 and APOBEC3A inh 0.9.
Screening O=C(CSc1ccc2nnc(-c3ccccn3)n2n1)Nc1ccccc1F returned Keap1-Nrf2 PPI 1.6, CAL PDZ FP-1 -2.0, CAL PDZ FP-2 -1.7, APOBEC3G inh -4.0, LANA DNA inh 0.8 and APOBEC3A inh -3.1.
`O=[N+]([O-])c1cccc(-c2n[nH]c(=S)n2-c2ccccc2)c1` gave APOBEC3G inh 21.9 and APOBEC3A inh -2.7.
`COc1ccc(S(=O)(=O)Nc2nccs2)cc1OC` gave Keap1-Nrf2 PPI -3.2, CAL PDZ FP-1 -6.6, CAL PDZ FP-2 53.3*, APOBEC3G inh -13.9, LANA DNA inh 2.4 and APOBEC3A inh 0.5.
Fc1ccc(C2Nc3cccc4cccc(c34)N2)cc1 was read as Keap1-Nrf2 PPI -6.4, CAL PDZ FP-1 0.7, CAL PDZ FP-2 -2.2, APOBEC3G inh 4.4, LANA DNA inh 0.9 and APOBEC3A inh -3.5.
For CNC(=O)NC(=O)Cn1nc2n(c1=O)-c1ccccc1SC2 the results were Keap1-Nrf2 PPI -2.5, CAL PDZ FP-1 0.1, CAL PDZ FP-2 53.2*, APOBEC3G inh 1.1, LANA DNA inh -2.3 and APOBEC3A inh -1.6.
For O=Cc1ccc(-n2cccn2)cc1 the results were Keap1-Nrf2 PPI 0.9, CAL PDZ FP-1 -0.8, CAL PDZ FP-2 10.4, APOBEC3G inh -5.1, LANA DNA inh -1.4 and APOBEC3A inh -8.0.
`Cc1ccc(S(=O)(=O)N2CCCCC2)cc1NC(=O)COC(=O)C1(C)CC1(Cl)Cl` (centres undefined) gave Keap1-Nrf2 PPI 0.8, CAL PDZ FP-1 -0.1, CAL PDZ FP-2 66.8*, APOBEC3G inh -8.6, LANA DNA inh -0.1 and APOBEC3A inh -2.4.
`Cc1ccc(N2CCN(C(=S)Nc3ccccc3)CC2)cc1` gave Keap1-Nrf2 PPI -0.7, CAL PDZ FP-1 -0.3, CAL PDZ FP-2 85.6*, APOBEC3G inh -5.8, LANA DNA inh -1.7 and APOBEC3A inh -1.5.
For CC1(C)CC(CC(=O)O)CC(C)(C)N1 the results were Keap1-Nrf2 PPI -3.5, CAL PDZ FP-1 -0.4, CAL PDZ FP-2 5.4, APOBEC3G inh -3.5, LANA DNA inh -0.4 and APOBEC3A inh 0.8.
For C=CCNC(=S)Nc1cccc2[nH]ncc12 the results were Keap1-Nrf2 PPI -7.1, CAL PDZ FP-1 1.1, CAL PDZ FP-2 -4.1, APOBEC3G inh -4.0, LANA DNA inh 1.5 and APOBEC3A inh -6.2.
CCN(CC)C(=O)CN1C(=O)C(=O)c2ccccc21 was read as Keap1-Nrf2 PPI -1.1, CAL PDZ FP-1 -1.3, CAL PDZ FP-2 -0.4, APOBEC3G inh 4.1, LANA DNA inh 0.4 and APOBEC3A inh -1.2.
For CCOC(=O)C1CCN(c2c(NCCN(CC)c3ccccc3)c(=O)c2=O)CC1 the results were Keap1-Nrf2 PPI 0.2, CAL PDZ FP-1 0.0, CAL PDZ FP-2 54.2*, APOBEC3G inh 3.8, LANA DNA inh 1.1 and APOBEC3A inh 0.9.
For Cc1ccc(S(=O)(=O)N2[C@@H](c3ccc(F)cc3)C(C(=O)O)=CC[C@H]2c2cccs2)cc1 the results were Keap1-Nrf2 PPI -4.2, CAL PDZ FP-1 1.2, CAL PDZ FP-2 0.7, APOBEC3G inh 0.3, LANA DNA inh -1.2 and APOBEC3A inh 0.9.
CCOC(=O)C1(C)Oc2ccccc2C(C(=O)OC)=C1C(=O)OC (centres undefined) was read as Keap1-Nrf2 PPI -3.4, CAL PDZ FP-1 -0.6, CAL PDZ FP-2 active, APOBEC3G inh 1.2, LANA DNA inh 1.8 and APOBEC3A inh 8.7.
CC(/C=N/NC(=O)c1ccccc1F)c1ccccc1 (centres undefined) was read as Keap1-Nrf2 PPI 0.2, CAL PDZ FP-1 -1.3, CAL PDZ FP-2 -2.7, APOBEC3G inh -2.6, LANA DNA inh 0.8 and APOBEC3A inh 0.3.
Screening CCOC(=O)C1=C(O)/C(=C\c2ccc(O)c(OCC)c2)N=C1C returned Keap1-Nrf2 PPI -9.9, CAL PDZ FP-1 -0.2, CAL PDZ FP-2 62.7*, APOBEC3G inh 4.0, LANA DNA inh -4.0 and APOBEC3A inh 8.0.
`CCOC(=O)c1cncc(O)c1` gave Keap1-Nrf2 PPI -2.7, CAL PDZ FP-1 -2.6, CAL PDZ FP-2 1.3, APOBEC3G inh -3.1, LANA DNA inh -0.7 and APOBEC3A inh -5.6.
For COc1ccc(S(=O)(=O)N2CCCCC2)cc1NC(=O)c1ccc([N+](=O)[O-])o1 the results were Keap1-Nrf2 PPI 3.9, CAL PDZ FP-1 -2.1, CAL PDZ FP-2 -1.2, APOBEC3G inh -9.2, LANA DNA inh -0.7 and APOBEC3A inh 4.6.
Cc1[nH]c2ccccc2c1C(=O)CSc1n[nH]c(N)n1 was read as Keap1-Nrf2 PPI -4.8, CAL PDZ FP-1 -3.1, CAL PDZ FP-2 4.1, APOBEC3G inh -1.7, LANA DNA inh -1.6 and APOBEC3A inh 1.5.
c1ccc(-c2csc(Nc3nc(N4CCOCC4)nc(N4CCOCC4)n3)n2)cc1 was read as Keap1-Nrf2 PPI -3.1, CAL PDZ FP-1 0.2, CAL PDZ FP-2 49.4*, APOBEC3G inh -3.9, LANA DNA inh 0.6 and APOBEC3A inh -3.3.
